Measurements from ChEMBL document CHEMBL1139365, “Inhibition of MDR1 activity in vitro by a novel class of diltiazem analogues: toward new candidates” (J Med Chem, 2009).

Columns and labels:
[1] = tested on: A2780; assay: Antiproliferative activity against human A2780 cells at 3.1 uM after 3 days by MTT assay; assay type: functional; details: A2780, 72 h
[2] = tested on: A2780; assay: Antiproliferative activity against human A2780 cells after 3 days by MTT assay; assay type: functional, cell-based; details: for IC50: Homo sapiens, A2780, 72 h
Outline: (§1)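 Cells plated 6–8 h in 96-well plates. Compound alone, in duplicate at ≥5 concentrations (3-fold serial dilutions, top 100 μM), with final DMSO […] after predilution in FCS. After 3 days, MTT 4 h at 37 °C, formazan dissolved in DMSO, A540. IC50 taken from single dose–response curves; 3–4 experiments. A2780/DX3 kept doxorubicin-free 2–3 days beforehand.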

[3] = Antiproliferative activity against human A2780/DX3 cells after 3 days by MTT assay; assay type: functional, cell-based; details: for IC50: Homo sapiens, A2780/DX3, 72 h; outline: as §1
[4] = tested on: A2780 ADR; assay: Reversal of P-gp 170-mediated multidrug resistance in human A2780/DX3 cells assessed as reduction in doxorubicin IC50 at IC5 pretreated for 6 hrs before doxorubicin administration measured after 3 days by MTT assay; assay type: cell-based; set-up: scale not given: the % may be the effect or the level left
Outline: (§2)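 A2780/DX3 cells went into medium holding the modulator at its MTT-derived 0% or 5% growth-inhibition concentration. Doxorubicin (30–0.048 μM serial dilutions, modulator kept constant) was added 6 h later. MTT (2 mg/mL) was added after 3 days for 4 h at 37 °C, formazan dissolved in DMSO, A540 read. IC50 came from dose–response curves, repeated 4–6 times. % reduction is versus doxorubicin alone in the same experiment. Kruskal–Wallis/Mann–Whitney tests.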

[5] = tested on: A2780 ADR; assay: Reversal of P-gp 170-mediated multidrug resistance in human A2780/DX3 cells assessed as reduction in doxorubicin IC50 at IC0 pretreated for 6 hrs before doxorubicin administration measured after 3 days by MTT assay; assay type: cell-based; set-up: scale not given: the % may be the effect or the level left; outline: as §2
[6] = tested on: A2780 ADR; assay: Reversal of P-gp 170-mediated multidrug resistance in human A2780/DX3 cells assessed as increase in intracellular doxorubicin accumulation at 5 times IC5 pretreated for 2 hrs before doxorubicin administration measured after 2 hrs by flow cytometry; assay type: cell-based
Outline: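 A2780/DX3 cells (kept in 0.1 μM doxorubicin, drug withdrawn 2–3 days before use) seeded in flasks, grown 24 h to 75–85% confluence. Modulator given at five times the 5%-growth-inhibition concentration for 2 h, then 10 μM doxorubicin for 2 h more. Cells trypsinized, fixed in 3.7% paraformaldehyde/2% sucrose in PBS. Flow cytometry, 488 nm excitation, 575 nm bandpass. Read-out is MFI, with % increase taken from the MFI ratio to doxorubicin alone.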

[7] = Antiproliferative activity against human A2780/DX3 cells at 3.7 uM after 3 days by MTT assay; assay type: functional; details: A2780/DX3, 72 h
[8] = tested on: A2780; assay: Antiproliferative activity against human A2780 cells at 9.4 uM after 3 days by MTT assay; assay type: functional; details: A2780, 72 h
[9] = Antiproliferative activity against human A2780/DX3 cells at 4.2 uM after 3 days by MTT assay; assay type: functional; details: A2780/DX3, 72 h
[10] = tested on: A2780; assay: Antiproliferative activity against human A2780 cells at 2.1 uM after 3 days by MTT assay; assay type: functional; details: A2780, 72 h
[11] = Antiproliferative activity against human A2780/DX3 cells at 1.5 uM after 3 days by MTT assay; assay type: functional; details: A2780/DX3, 72 h
[12] = tested on: A2780; assay: Antiproliferative activity against human A2780 cells at 1.5 uM after 3 days by MTT assay; assay type: functional; details: A2780, 72 h
[13] = Blockade of L-type calcium channel
[14] = Antiproliferative activity against human A2780/DX3 cells at 1.0 uM after 3 days by MTT assay; assay type: functional; details: A2780/DX3, 72 h
[15] = tested on: A2780; assay: Antiproliferative activity against human A2780 cells at 2.22 uM after 3 days by MTT assay; assay type: functional; details: A2780, 72 h
[16] = Antiproliferative activity against human A2780/DX3 cells at 2.40 uM after 3 days by MTT assay; assay type: functional; details: A2780/DX3, 72 h
[17] = tested on: A2780; assay: Antiproliferative activity against human A2780 cells at 0.23 uM after 3 days by MTT assay; assay type: functional; details: A2780, 72 h
[18] = Antiproliferative activity against human A2780/DX3 cells at 1.88 uM after 3 days by MTT assay; assay type: functional; details: A2780/DX3, 72 h
[19] = tested on: A2780; assay: Antiproliferative activity against human A2780 cells at 12.2 uM after 3 days by MTT assay; assay type: functional; details: A2780, 72 h
[20] = tested on: A2780; assay: Antiproliferative activity against human A2780 cells at 0.72 uM after 3 days by MTT assay; assay type: functional; details: A2780, 72 h
[21] = Antiproliferative activity against human A2780/DX3 cells at 4.5 uM after 3 days by MTT assay; assay type: functional; details: A2780/DX3, 72 h
[22] = tested on: A2780; assay: Antiproliferative activity against human A2780 cells at 6.1 uM after 3 days by MTT assay; assay type: functional; details: A2780, 72 h
[23] = Antiproliferative activity against human A2780/DX3 cells at 0.5 uM after 3 days by MTT assay; assay type: functional; details: A2780/DX3, 72 h

With CC1=CSC(O)(c2cccc([N+](=O)[O-])c2)c2noc(=O)n21 (configuration not stated) the inhibition at 3.1 µM [1] was 0%, the IC5 [2] was 3.95 µM and the IC50 [2] was 159 µM. For the same compound, the IC5 [3] was 15.9 µM, the IC50 [3] was 129 µM and the Activity [4] was 10%. For the same compound, the Activity [5] was -21%, the Activity [6] was under 48% and the inhibition at 3.7 µM [7] was 0%.
For COC1(c2ccc(Br)cc2)SC=C(C)n2c1noc2=O (configuration not stated), the inhibition at 9.4 µM [8] was 0%, the IC5 [2] was 21.6 µM and the IC50 [2] was 148 µM. For the same compound, the IC5 [3] was 8.9 µM, the IC50 [3] was over 100 µM and the Activity [4] was -9%. For the same compound, the Activity [5] was -9%, the Activity [6] was under 48% and the inhibition at 4.2 µM [9] was 0%.
CC1=CSC(O)(c2ccc([N+](=O)[O-])cc2)c2noc(=O)n21 (configuration not stated) showed an inhibition at 2.1 µM [10] of 0%, an IC5 [2] of 7.7 µM and an IC50 [2] of over 100 µM. The IC5 [3] was 2.9 µM, the IC50 [3] was over 100 µM and the Activity [4] was -10%. For the same compound, the Activity [5] was 26%, the Activity [6] was under 48% and the inhibition at 1.5 µM [11] was 0%.
With CCOC1(c2ccc(Br)cc2)SC=C(C)n2c1noc2=O (configuration not stated) the inhibition at 1.5 µM [12] was 0%, the EC50 [13] was 0.04 µM and the IC5 [2] was 3.3 µM. The IC50 [2] was over 100 µM, the IC5 [3] was 7.8 µM and the IC50 [3] was over 100 µM. For the same compound, the Activity [4] was -8%, the Activity [5] was 6% and the Activity [6] was under 48%. For the same compound, the inhibition at 1 µM [14] was 0%.
With CCCCCCCCCCCCCCCCCCOC1(c2ccc(Cl)cc2)SC=C(C)n2c1noc2=O (configuration not stated) the IC5 [2] was 4.74 µM, the IC50 [2] was over 100 µM and the IC5 [3] was 6.74 µM. It also gave an IC50 [3] of over 100 µM, an Activity [4] of -20% and an Activity [5] of -24%. It also gave an Activity [6] of under 48%, an inhibition at 2.22 µM [15] of 0% and an inhibition at 2.4 µM [16] of 0%.
CCCCCCCCCCCCCCCCCCOC1(c2ccc(Br)cc2)SC=C(C)n2c1noc2=O (configuration not stated) gave an IC5 [2] of 0.9 µM, an IC50 [2] of over 100 µM and an IC5 [3] of 4.9 µM. The IC50 [3] was over 100 µM, the Activity [4] was -22% and the Activity [5] was -21%. It also gave an Activity [6] of under 48%, an inhibition at 0.23 µM [17] of 0% and an inhibition at 1.88 µM [18] of 0%.
In the case of CCCCOC1(c2ccc(Cl)cc2)SC=C(C)n2c1noc2=O (configuration not stated), the IC5 [2] is reported as 19.7 µM, the IC50 [2] is reported as 89 µM and the IC5 [3] is reported as 2.2 µM. It also gave an IC50 [3] of 49 µM, an Activity [4] of -16% and an Activity [5] of -21%. The Activity [6] was under 48%, the inhibition at 12.2 µM [19] was 0% and the inhibition at 1 µM [14] was 0%.
Compound CCCCCCCCCCCCCCCOC1(c2ccc(Cl)cc2)SC=C(C)n2c1noc2=O (configuration not stated) has an IC5 [2] of 2.1 µM, an IC50 [2] of over 100 µM and an IC5 [3] of 14.6 µM. The IC50 [3] was over 100 µM, the Activity [4] was -13% and the Activity [5] was -14%. The Activity [6] was under 48%, the inhibition at 0.72 µM [20] was 0% and the inhibition at 4.5 µM [21] was 0%.
Compound CC1=CSC(O)(c2ccc(C)cc2)c2noc(=O)n21 (configuration not stated) has an inhibition at 6.1 µM [22] of 0%, an IC5 [2] of 28.8 µM and an IC50 [2] of over 100 µM. It also gave an IC5 [3] of 31.1 µM, an IC50 [3] of over 100 µM and an Activity [4] of -1%. For the same compound, the Activity [5] was 4%, the Activity [6] was under 48% and the inhibition at 0.5 µM [23] was 0%.
